Assay results as given in ChEMBL document CHEMBL1144782, “Isoindolo[2,1-a]quinoxaline derivatives, novel potent antitumor agents with dual inhibition of tubulin polymerization and topoisomerase I” (2008).

What follows are molecules tested on NCI-H460 (assay: Antitumor activity against human NCI-H460 cells). Conditions: read-out: Log LC50 (the source's name) (converted).
Type: functional
Outline: (§1)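 Run by the NCI in its in vitro disease-oriented screen of about 60 human tumour cell lines. For each line it reports pGI50 (50% net growth inhibition), pTGI (total growth inhibition) and pLC50 (50% net cell death), each as –log molar concentration. Where an effect was not reached within the tested range, the highest tested concentration was used.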

SMILES	CC50 [µM]
Cc1cc2[nH]c(=O)c3c4ccccc4cn3c2cc1C	63.1

Same assay, conditions: read-out: pTGI (converted)

SMILES	TGI [µM]
Cc1cc2[nH]c(=O)c3c4ccccc4cn3c2cc1C	20.4

Each molecule was assayed on Hs-578T (assay: Antitumor activity against human HS578T cells). Conditions: not given.
Type: functional
Outline: as §1

SMILES	GI50 [µM]
Cc1cc2[nH]c(=O)c3c4ccccc4cn3c2cc1C	25.1

Same assay, conditions: read-out: Log LC50 (the source's name) (converted)

SMILES	CC50 [µM]
Cc1cc2[nH]c(=O)c3c4ccccc4cn3c2cc1C	> 100

Same assay, conditions: read-out: pTGI (converted)

SMILES	TGI [µM]
Cc1cc2[nH]c(=O)c3c4ccccc4cn3c2cc1C	60.3

These molecules were tested on BT-549 (assay: Antitumor activity against human BT549 cells). Conditions: not given.
Type: functional
Outline: as §1

SMILES	GI50 [µM]	LC50 (50% net cell kill) [µM]
Cc1cc2[nH]c(=O)c3c4ccccc4cn3c2cc1C	19.5	85.1

Same assay, conditions: read-out: pTGI (converted)

SMILES	TGI [µM]
Cc1cc2[nH]c(=O)c3c4ccccc4cn3c2cc1C	40.7

These molecules were tested on SF-268 (assay: Cell viability against human SF268 cells at 10 uM). Conditions: not given.
Type: functional

SMILES	Activity [%]
Cc1cc2[nH]c(=O)c3c4ccccc4cn3c2cc1C	0

Each molecule was assayed on SF-539 (assay: Antitumor activity against human SF539 cells). Conditions: not given.
Type: functional
Outline: as §1

SMILES	GI50 [µM]	LC50 (50% net cell kill) [µM]
Cc1cc2[nH]c(=O)c3c4ccccc4cn3c2cc1C	11.2	64.6

Same assay, conditions: read-out: pTGI (converted)

SMILES	TGI [µM]
Cc1cc2[nH]c(=O)c3c4ccccc4cn3c2cc1C	26.9

These molecules were tested on SK-OV-3 (assay: Antitumor activity against human SKOV3 cells). Conditions: not given.
Type: functional
Outline: as §1

SMILES	GI50 [µM]	LC50 (50% net cell kill) [µM]
Cc1cc2[nH]c(=O)c3c4ccccc4cn3c2cc1C	18.2	64.6

Same assay, conditions: read-out: pTGI (converted)

SMILES	TGI [µM]
Cc1cc2[nH]c(=O)c3c4ccccc4cn3c2cc1C	34.7

These molecules were tested on MCF7 (assay: Cell viability against human MCF7 cells at 10 uM). Conditions: not given.
Type: functional

SMILES	Activity [%]
Cc1cc2[nH]c(=O)c3c4ccccc4cn3c2cc1C	0

Each molecule was assayed on CCRF-CEM (assay: Growth inhibition of human CEM cells after 72 hrs by MTT assay). Conditions: not given.
Type: functional
Outline: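 Growth inhibition by MTT after 72 h incubation. Resistant sublines: LoVoDoxo and MCF-7 MDR were kept in 0.1 µg/mL doxorubicin; CEMVbl-100 was selected against vinblastine. GI50 given as mean ± SEM of three independent experiments. Resistance index is resistant-line GI50 over parental GI50.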

SMILES	GI50 [µM]
Cc1cc2[nH]c(=O)c3c4ccccc4cn3c2cc1C	15.5

These molecules were tested on SR (assay: Antitumor activity against human SR cells). Conditions: not given.
Type: functional
Outline: (§2)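 NCI 60-cell-line screen. Parameters were GI50 (50% net growth inhibition), TGI and LC50, each reported as –log molar concentration. Where an effect was not reached within the tested range, the highest tested concentration was used in the calculation.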

SMILES	GI50 [µM]	LC50 [µM]
Cc1cc2[nH]c(=O)c3c4ccccc4cn3c2cc1C	2.57	49

Same assay, conditions: read-out: pTGI (converted)

SMILES	TGI [µM]
Cc1cc2[nH]c(=O)c3c4ccccc4cn3c2cc1C	5.75

These molecules were tested on SK-MEL-5 (assay: Antitumor activity against human SKMEL5 cells). Conditions: not given.
Type: functional
Outline: as §1

SMILES	GI50 [µM]	LC50 [µM]
Cc1cc2[nH]c(=O)c3c4ccccc4cn3c2cc1C	13.5	64.6

Same assay, conditions: read-out: pTGI (converted)

SMILES	TGI [µM]
Cc1cc2[nH]c(=O)c3c4ccccc4cn3c2cc1C	29.5

Each molecule was assayed on OVCAR-3 (assay: Antitumor activity against human OVCAR-3 cells). Conditions: not given.
Type: functional
Outline: as §1

SMILES	GI50 [µM]	LC50 (50% net cell death) [µM]
Cc1cc2[nH]c(=O)c3c4ccccc4cn3c2cc1C	13.8	57.5

Same assay, conditions: read-out: pTGI (converted)

SMILES	TGI [µM]
Cc1cc2[nH]c(=O)c3c4ccccc4cn3c2cc1C	28.2

These molecules were tested on ACHN (assay: Antitumor activity against human ACHN cells). Conditions: not given.
Type: functional
Outline: as §1

SMILES	GI50 [µM]	LC50 (50% net cell kill) [µM]
Cc1cc2[nH]c(=O)c3c4ccccc4cn3c2cc1C	10.2	53.7

Same assay, conditions: read-out: pTGI (converted)

SMILES	TGI [µM]
Cc1cc2[nH]c(=O)c3c4ccccc4cn3c2cc1C	23.4

The molecules below were run on T47D (assay: Antitumor activity against human T47D cells). Conditions: not given.
Type: functional
Outline: as §2

SMILES	GI50 [µM]	LC50 [µM]
Cc1cc2[nH]c(=O)c3c4ccccc4cn3c2cc1C	15.5	> 100

Same assay, conditions: read-out: pTGI (converted)

SMILES	TGI [µM]
Cc1cc2[nH]c(=O)c3c4ccccc4cn3c2cc1C	50.1

The molecules below were run on CCRF-CEM (assay: Resistance index, Ratio of GI50 for human vinblastine-resistant CEM cells to GI50 for human CEM cells). Conditions: not given.
Type: functional

SMILES	RatioGI50
Cc1cc2[nH]c(=O)c3c4ccccc4cn3c2cc1C	0.97
